Columns and labels:
[1] = system: Middle East respiratory syndrome-related coronavirus; experiment: Antiviral activity against Middle East respiratory syndrome coronavirus infected in HuH7 cells expressing T7 RNA polymerase assessed as reduction in virus-induced cytopathic effect incubated for 2 days by non-radioactive cell proliferation assay; format: functional, organism-based; details: Huh-7, 48 h
[2] = Antiviral activity against […] infected in HuH7 cells expressing T7 RNA polymerase assessed as reduction in viral RNA replication incubated for 24 hrs by luciferase reporter gene assay; format: functional, organism-based; details: B3, Huh-7, 24 h
How it was run: (§1)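 Huh-T7 cells (DMEM, 2 mM glutamine, penicillin/streptomycin, 10% FCS growth or 2% maintenance, G-418 400 μg·mL⁻¹) transfected with enteroviral replicon. Compound added in growth medium at 40 μM for screening or 0, 1.25, 2.5, 5, 10, 20, 40 μM for EC50. After 24 h, cells lysed and luciferase activity read. Triplicate or quadruplicate, mean ± SD.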

[3] = system: Human coronavirus 229E; experiment: Antiviral activity against Human coronavirus 229E infected in HuH7 cells expressing T7 RNA polymerase assessed as reduction in virus-induced cytopathic effect incubated for 48 hrs by Alamar blue based assay; format: functional, organism-based; details: Huh-7, 48 h
[4] = Antiviral activity against […] infected in HuH7 cells expressing T7 RNA polymerase assessed as reduction in virus-induced cytopathic effect incubated for 2 days by non-radioactive cell proliferation assay; format: functional, organism-based; details: B3, Huh-7, 48 h
[5] = system: rhinovirus B14; experiment: Antiviral activity against Human rhinovirus 14 infected in HeLa Rh cells assessed as reduction in virus-induced cytopathic effect incubated for 3 days by MTS assay; format: functional, organism-based; details: Rhinovirus B, 72 h
How it was run: (§2)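 CPE reduction assay. RD (EV-A71) or HeLa Rh (EV-D68, HRV) cells seeded 24 h earlier in medium with 2% FCS; HRV2/HRV14 medium contained 30 mM MgCl₂. Serial compound dilutions added with virus. At 3 days post infection, 5% MTS added for 1 h at 37 °C and OD498 read. EC50 taken as 50% protection versus controls by logarithmic interpolation; morphology also checked microscopically.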

[6] = Cytotoxicity against human HuH7 cells expressing T7 RNA polymerase assessed as reduction in cell viability incubated for 2 days by non-radioactive cell proliferation assay; format: cell-based, Huh-7
[7] = Cytotoxicity against human HeLa Rh cells assessed as reduction in cell viability incubated for 3 days by MTS assay; format: cell-based
[8] = Inhibition of Enterovirus A71 protease 3C using DabcylKEALFQ-GPPQF-E(Edans)-NH2 as substrate incubated for 10 mins by fluorospectrometry
How it was run: (§3)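 FRET cleavage assay in 20 mM Tris-HCl, 100 mM NaCl, 1 mM EDTA, 1 mM DTT, pH 7.3. Final enzyme 2 μM for CVB3 3Cpro or 3 μM for EV-A71 3Cpro, preincubated with inhibitor (0–100 μM) for 10 min at 37 °C. Reaction started with 20 μM final Dabcyl-KEALFQ↓GPPQF-E(Edans)-NH₂. Edans dequenching read at ex 360/em 460 nm. Triplicate, mean ± SD.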

[9] = Cytotoxicity against human RD cells assessed as reduction in cell viability incubated for 3 days by MTS assay; format: cell-based
[10] = system: SARS-CoV; experiment: Antiviral activity against SARS coronavirus infected in Vero E6 cells assessed as reduction in virus-induced cytopathic effect incubated for 2 days by non-radioactive cell proliferation assay; format: functional, organism-based; details: Severe acute respiratory syndrome-related coronavirus, Vero C1008, 48 h
[11] = system: SARS-CoV; experiment: Antiviral activity against SARS coronavirus infected in HuH7 cells expressing T7 RNA polymerase assessed as reduction in viral RNA replication incubated for 24 hrs by luciferase reporter gene assay; format: functional, organism-based; details: Severe acute respiratory syndrome-related coronavirus, Huh-7, 24 h
How it was run: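 SARS-CoV replicon (DNA-launched, Renilla luciferase reporter) was transfected into Huh-T7 cells at 80–90% confluency. Compound at 0, 1.25, 2.5, 5, 10, 20 or 40 µM in growth medium was added after transfection. At 24 h, cells were lysed and luciferase activity measured. Runs were in triplicate or quadruplicate, reported as mean ± SD.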

[12] = system: Enterovirus A71; experiment: Antiviral activity against Enterovirus A71 infected in RD cells assessed as reduction in virus-induced cytopathic effect incubated for 3 days by MTS assay; format: functional, organism-based; details: Enterovirus A, 72 h; how it was run: as §2
[13] = system: rhinovirus A2; experiment: Antiviral activity against Human rhinovirus 2 infected in HeLa Rh cells assessed as reduction in virus-induced cytopathic effect incubated for 3 days by MTS assay; format: functional, organism-based; details: Rhinovirus A, 72 h; how it was run: as §2
[14] = Inhibition of human coronavirus NL63 M protease using Dabcyl-KTSAVLQ-SGFRKM-E(Edans)-NH2 as substrate incubated for 10 mins by fluorospectrometry
How it was run: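 0.5 μM final HCoV-NL63 Mpro preincubated 10 min at 37 °C with inhibitor (0–100 μM) in pH 7.3 Tris buffer (100 mM NaCl, 1 mM EDTA, 1 mM DTT). Cleavage of 20 μM Dabcyl-KTSAVLQ↓SGFRKM-E(Edans)-NH₂ followed by fluorescence at 460 nm with 360 nm excitation. IC50 from triplicate measurements, mean ± SD.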

[15] = Inhibition of SARS coronavirus M protease using Dabcyl-KTSAVLQ-SGFRKM-E(Edans)-NH2 as substrate incubated for 10 mins by fluorospectrometry; design: species or system Severe acute respiratory syndrome-related coronavirus
How it was run: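 FRET cleavage assay with 0.5 µM recombinant SARS-CoV Mpro (authentic termini) in 20 mM Tris-HCl, 100 mM NaCl, 1 mM EDTA, 1 mM DTT, pH 7.3. Enzyme was preincubated with inhibitor (0–100 µM) for 10 min at 37 °C, then 20 µM final substrate was added. Fluorescence was read at ex 360/em 460 nm. Triplicate, mean ± SD; IC50 from curve fitting.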

[16] = system: Middle East respiratory syndrome-related coronavirus; experiment: Antiviral activity against Middle East respiratory syndrome coronavirus infected in Vero cells assessed as reduction in virus-induced cytopathic effect incubated for 3 days by non-radioactive cell proliferation assay; format: functional, organism-based; details: 72 h
[17] = system: Enterovirus A71; experiment: Antiviral activity against Enterovirus A71 infected in HuH7 cells expressing T7 RNA polymerase assessed as reduction in viral RNA replication incubated for 24 hrs by luciferase reporter gene assay; format: functional, organism-based; details: Enterovirus A, Huh-7, 24 h; how it was run: as §1
[18] = Inhibition of […] protease 3C using DabcylKEALFQ-GPPQF-E(Edans)-NH2 as substrate incubated for 10 mins by fluorospectrometry; design: species or system Coxsackievirus; how it was run: as §3
[19] = system: enterovirus D68; experiment: Antiviral activity against Enterovirus D68 infected in HeLa Rh cells assessed as reduction in virus-induced cytopathic effect incubated for 3 days by MTS assay; format: functional, organism-based; details: Enterovirus D, 72 h; how it was run: as §2
[20] = Therapeutic index, ratio of CC50 for human HeLa Rh cells to EC50 for Human rhinovirus 2 infected in human HeLa Rh cells; format: toxicity, cell-based; details: read-out: Ratio CC50/EC50
[21] = Therapeutic index, ratio of CC50 for human HeLa Rh cells to EC50 for Human rhinovirus 14 infected in human HeLa Rh cells; format: toxicity, cell-based; details: read-out: Ratio CC50/EC50
[22] = Therapeutic index, ratio of CC50 for human HeLa Rh cells to EC50 for Enterovirus D68 infected in human HeLa Rh cells; format: toxicity, cell-based; details: read-out: Ratio CC50/EC50

Compound	EC50 [1] [µM]	EC50 [2] [µM]	EC50 [3] [µM]	EC50 [4] [µM]	EC50 [5] [µM]	CC50 at 48 h [6] [µM]	CC50 at 72 h [7] [µM]	IC50 [8] [µM]	CC50 at 72 h [9] [µM]	EC50 [10] [µM]	EC50 [11] [µM]	EC50 [12] [µM]	EC50 [13] [µM]	IC50 [14] [µM]	IC50 [15] [µM]	EC50 [16] [µM]	EC50 [17] [µM]	IC50 [18] [µM]	further results
O=C(/C=C/c1ccccc1)N[C@@H](CC1CCCC1)C(=O)N[C@@H](C[C@@H]1CCNC1=O)C(=O)C(=O)NCc1ccccc1	0.007	5.1	2.5	8.1	0.42	47.5	33.2	4.73	30.8	4.9	3.6	4.2	0.51	5.41	1.27	11.1	8.9	1.93	
CC(C)(C)OC(=O)N[C@@H](C[C@@H]1CCNC1=O)C(=O)C(=O)NCc1ccccc1		> 10						> 50			> 40			> 50			> 10	> 50	
CC(C)C[C@H](NC(=O)/C=C/c1ccccc1)C(=O)N[C@@H](C[C@@H]1CCNC1=O)C(=O)C(=O)NCc1ccccc1	0.0046	> 10	0.6	24	13.4	> 188	103	13.8	115	14.2	7.2	72	8.9	1.08	0.33	9.2	> 10	3.82	EC50 [19]: 4.44 µM
CCCC[C@H](NC(=O)/C=C/c1ccccc1)C(=O)N[C@@H](C[C@@H]1CCNC1=O)C(=O)C(=O)NCc1ccccc1								3.24						> 50	8.5		> 20	5.2	
C#CC[C@H](NC(=O)/C=C/c1ccccc1)C(=O)N[C@@H](C[C@@H]1CCNC1=O)C(=O)C(=O)NCc1ccccc1								8.5			> 20			17.4	10.7			8.93	
O=C(/C=C/c1ccccc1)N[C@@H](CC1CCC1)C(=O)N[C@@H](C[C@@H]1CCNC1=O)C(=O)C(=O)NCc1ccccc1	0.02	4.3		10.4	4.2	124	65	10.8	100	7	6.7	41	3.7	3.43	1.44	9.8	20	4.78	selectivity ratio [20]: > 15; selectivity ratio [21]: > 15; selectivity ratio [22]: > 15
O=C(/C=C/c1ccccc1)N[C@@H](CC1CC1)C(=O)N[C@@H](C[C@@H]1CCNC1=O)C(=O)C(=O)NCc1ccccc1	0.08	18	1.3	10.4	5.5	> 189	103	18.5	106	18.4	1.9	46	3.8	1.37	0.24	10.9	> 20	4.25	
O=C(/C=C/c1ccccc1)N[C@@H](CC1CCCCC1)C(=O)N[C@@H](C[C@@H]1CCNC1=O)C(=O)C(=O)NCc1ccccc1	0.0004	2.35	1.8	2.77	0.7	43	10.9	1.69	17.3	2.1	1.4	3.7	0.64	12.3	0.71	5	6.95	0.95	EC50 [19]: 0.48 µM; selectivity ratio [20]: > 15; selectivity ratio [21]: > 15; selectivity ratio [22]: > 15
O=C(/C=C/c1ccccc1)N[C@H](C(=O)N[C@@H](C[C@@H]1CCNC1=O)C(=O)C(=O)NCc1ccccc1)C1CC1								> 30						11.5	6.27			15.4	
O=C(/C=C/c1ccccc1)N[C@@H](Cc1ccc(F)cc1)C(=O)N[C@@H](C[C@@H]1CCNC1=O)C(=O)C(=O)NCc1ccccc1								2.32						> 50			> 20	8.69	

Source: ChEMBL document CHEMBL4402565, “α-Ketoamides as Broad-Spectrum Inhibitors of Coronavirus and Enterovirus Replication: Structure-Based Design, Synthesis, and Activity Assessment” (J Med Chem, 2020)
